Data published in ChEMBL document CHEMBL5247575 (J Med Chem, 2018).

What follows are molecules tested on Escherichia coli (assay: Synergistic antibacterial activity against Escherichia coli DH10B transfected with pBC SK (-) KPC-3 assessed as meropenem MIC at 4 ug/ml by broth microdilution method). Conditions: dose 4 µg/ml.
Format: functional

Which MIC does the source give for O.O=C(NC1CCNCC1)[C@@H]1CC[C@@H]2CN1C(=O)N2OS(=O)(=O)O [RELEBACTAM] here?
Its MIC is at most 0.12 µg/mL.

What follows are molecules tested on Acinetobacter baumannii (assay: Synergistic antibacterial activity against Acinetobacter baumannii PR381 producing OXA-24/40 assessed as meropenem MIC at 4 ug/ml by broth microdilution method). Conditions: dose 4 µg/ml.
Format: functional

With O.O=C(NC1CCNCC1)[C@@H]1CC[C@@H]2CN1C(=O)N2OS(=O)(=O)O [RELEBACTAM] as the molecule, how does the MIC read?
The MIC was over 16 µg/mL.

Each molecule was assayed on Klebsiella pneumoniae (assay: Synergistic antibacterial activity against Klebsiella pneumoniae jefferson 1773 producing OXA-181 assessed as meropenem MIC at 4 ug/ml by broth microdilution method). Conditions: dose 4 µg/ml.
Format: functional

With O.O=C(NC1CCNCC1)[C@@H]1CC[C@@H]2CN1C(=O)N2OS(=O)(=O)O [RELEBACTAM] as the molecule, how does the MIC read?
Its MIC is 16 µg/mL.

What follows are molecules tested on Escherichia coli (assay: Antibacterial activity against Escherichia coli DH10B transfected with pBC SK (-) PDC-3 by broth microdilution method). Conditions: not given.
Format: functional

Which MIC does the source give for O.O=C(NC1CCNCC1)[C@@H]1CC[C@@H]2CN1C(=O)N2OS(=O)(=O)O [RELEBACTAM] here?
Its MIC is over 16 µg/mL.

The molecules below were run on Escherichia coli (assay: Synergistic antibacterial activity against Escherichia coli DH10B transfected with pBR322-catI-KPC-2 assessed as cefepime MIC at 4 ug/ml by broth microdilution method). Conditions: dose 4 µg/ml.
Format: functional
Method in brief: (§1)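 Broth microdilution per CLSI guidelines, using custom frozen panels. […] Each partner drug was also tested alone. MICs were run in triplicate and the modal value is reported.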

How did the MIC turn out when O.O=C(NC1CCNCC1)[C@@H]1CC[C@@H]2CN1C(=O)N2OS(=O)(=O)O [RELEBACTAM] was run?
Its MIC is at most 0.12 µg/mL.

Each molecule was assayed on Klebsiella pneumoniae (assay: Synergistic antibacterial activity against Klebsiella pneumoniae 1315/2198 producing KPC-3 assessed as meropenem MIC at 4 ug/ml by broth microdilution method). Conditions: dose 4 µg/ml.
Format: functional
Method in brief: as §1

O.O=C(NC1CCNCC1)[C@@H]1CC[C@@H]2CN1C(=O)N2OS(=O)(=O)O [RELEBACTAM] was tested. Which MIC did it give?
The MIC was at most 0.12 µg/mL.

What follows are molecules tested on Bacteria (assay: Inhibition of bacteria ADC-7 assessed as second order rate constant K2/K using nitrocefin as substrate). Conditions: not given.

Which K does the source give for O.O=C(NC1CCNCC1)[C@@H]1CC[C@@H]2CN1C(=O)N2OS(=O)(=O)O [RELEBACTAM] here?
The K was 7.8 10^3/M/s.

What follows are molecules tested on Escherichia coli (assay: Antibacterial activity against Escherichia coli DH10B transfected with pBC SK (-) OXA-48 by broth microdilution method). Conditions: not given.
Format: functional

Which MIC does the source give for O.O=C(NC1CCNCC1)[C@@H]1CC[C@@H]2CN1C(=O)N2OS(=O)(=O)O [RELEBACTAM] here?
The MIC was over 16 µg/mL.

Each molecule was assayed on Acinetobacter baumannii (assay: Synergistic antibacterial activity against Acinetobacter baumannii PR363 producing OXA-23 assessed as cefepime MIC at 4 ug/ml by broth microdilution method). Conditions: dose 4 µg/ml.
Format: functional

How did the MIC turn out when O.O=C(NC1CCNCC1)[C@@H]1CC[C@@H]2CN1C(=O)N2OS(=O)(=O)O [RELEBACTAM] was run?
The MIC was 16 µg/mL.

Each molecule was assayed on Klebsiella pneumoniae (assay: Synergistic antibacterial activity against Klebsiella pneumoniae 660/1568 producing KPC-3 assessed as meropenem MIC at 4 ug/ml by broth microdilution method). Conditions: dose 4 µg/ml.
Format: functional
Method in brief: as §1

O.O=C(NC1CCNCC1)[C@@H]1CC[C@@H]2CN1C(=O)N2OS(=O)(=O)O [RELEBACTAM] was tested. Which MIC did it give?
Its MIC is at most 0.12 µg/mL.

Each molecule was assayed on Acinetobacter baumannii (assay: Synergistic antibacterial activity against ADC deleted Acinetobacter baumannii assessed as meropenem MIC at 4 ug/ml by broth microdilution method). Conditions: dose 4 µg/ml.
Format: functional

With O.O=C(NC1CCNCC1)[C@@H]1CC[C@@H]2CN1C(=O)N2OS(=O)(=O)O [RELEBACTAM] as the molecule, how does the MIC read?
Its MIC is at most 0.12 µg/mL.

What follows are molecules tested on Klebsiella pneumoniae (assay: Synergistic antibacterial activity against Klebsiella pneumoniae 977/1916 producing KPC-3 assessed as cefepime MIC at 4 ug/ml by broth microdilution method). Conditions: dose 4 µg/ml.
Format: functional

For O.O=C(NC1CCNCC1)[C@@H]1CC[C@@H]2CN1C(=O)N2OS(=O)(=O)O [RELEBACTAM], which MIC is on record?
Its MIC is 0.25 µg/mL.

The molecules below were run on Klebsiella pneumoniae (assay: Synergistic antibacterial activity against Klebsiella pneumoniae 761/1723 producing KPC-3 assessed as cefepime MIC at 4 ug/ml by broth microdilution method). Conditions: dose 4 µg/ml.
Format: functional
Method in brief: as §1

O.O=C(NC1CCNCC1)[C@@H]1CC[C@@H]2CN1C(=O)N2OS(=O)(=O)O [RELEBACTAM] was tested. Which MIC did it give?
The MIC was at most 0.12 µg/mL.

Each molecule was assayed on Klebsiella pneumoniae (assay: Synergistic antibacterial activity against Klebsiella pneumoniae 977/1916 producing KPC-3 assessed as meropenem MIC at 4 ug/ml by broth microdilution method). Conditions: dose 4 µg/ml.
Format: functional

Which MIC does the source give for O.O=C(NC1CCNCC1)[C@@H]1CC[C@@H]2CN1C(=O)N2OS(=O)(=O)O [RELEBACTAM] here?
Its MIC is at most 0.12 µg/mL.

The molecules below were run on Escherichia coli (assay: Synergistic antibacterial activity against Escherichia coli DH10B transfected with pBC SK (-) KPC-2 assessed as cefepime MIC at 4 ug/ml by broth microdilution method). Conditions: dose 4 µg/ml.
Format: functional

With O.O=C(NC1CCNCC1)[C@@H]1CC[C@@H]2CN1C(=O)N2OS(=O)(=O)O [RELEBACTAM] as the molecule, how does the MIC read?
Its MIC is at most 0.12 µg/mL.

What follows are molecules tested on Escherichia coli (assay: Synergistic antibacterial activity against Escherichia coli DH10B transfected with pBC SK (-) OXA-48 assessed as cefepime MIC at 4 ug/ml by broth microdilution method). Conditions: dose 4 µg/ml.
Format: functional
Method in brief: as §1

How did the MIC turn out when O.O=C(NC1CCNCC1)[C@@H]1CC[C@@H]2CN1C(=O)N2OS(=O)(=O)O [RELEBACTAM] was run?
Its MIC is at most 0.12 µg/mL.

What follows are molecules tested on Pseudomonas aeruginosa (assay: Antibacterial activity against Pseudomonas aeruginosa CL232 by broth microdilution method). Conditions: not given.
Format: functional

How did the MIC turn out when O.O=C(NC1CCNCC1)[C@@H]1CC[C@@H]2CN1C(=O)N2OS(=O)(=O)O [RELEBACTAM] was run?
The MIC was over 16 µg/mL.

These molecules were tested on Acinetobacter baumannii (assay: Synergistic antibacterial activity against Acinetobacter baumannii PR420 producing OXA-23/24/40 assessed as cefepime MIC at 4 ug/ml by broth microdilution method). Conditions: dose 4 µg/ml.
Format: functional

O.O=C(NC1CCNCC1)[C@@H]1CC[C@@H]2CN1C(=O)N2OS(=O)(=O)O [RELEBACTAM] was tested. Which MIC did it give?
Its MIC is over 16 µg/mL.

What follows are molecules tested on Escherichia coli (assay: Synergistic antibacterial activity against Escherichia coli DH10B transfected with pBC SK (-) OXA-48 assessed as meropenem MIC at 4 ug/ml by broth microdilution method). Conditions: dose 4 µg/ml.
Format: functional
Method in brief: as §1

For O.O=C(NC1CCNCC1)[C@@H]1CC[C@@H]2CN1C(=O)N2OS(=O)(=O)O [RELEBACTAM], which MIC is on record?
The MIC was 0.25 µg/mL.

These molecules were tested on Acinetobacter baumannii (assay: Synergistic antibacterial activity against Acinetobacter baumannii PR323 producing OXA-24/40 assessed as meropenem MIC at 4 ug/ml by broth microdilution method). Conditions: dose 4 µg/ml.
Format: functional

O.O=C(NC1CCNCC1)[C@@H]1CC[C@@H]2CN1C(=O)N2OS(=O)(=O)O [RELEBACTAM] was tested. Which MIC did it give?
Its MIC is over 16 µg/mL.

What follows are molecules tested on Klebsiella pneumoniae (assay: Synergistic antibacterial activity against Klebsiella pneumoniae 1084/1957 producing KPC-3 assessed as cefepime MIC at 4 ug/ml by broth microdilution method). Conditions: dose 4 µg/ml.
Format: functional
Method in brief: as §1

How did the MIC turn out when O.O=C(NC1CCNCC1)[C@@H]1CC[C@@H]2CN1C(=O)N2OS(=O)(=O)O [RELEBACTAM] was run?
Its MIC is 0.25 µg/mL.
